ChEMBL document CHEMBL1158526, “Labeled 3-aryl-4-indolylmaleimide derivatives and their potential as angiogenic PET biomarkers” (Bioorg Med Chem, 2010)

Assays:
[1] = Biodistribution in tumor of nude mouse bearing human U87MG tumor at 197 +/- 16 uCi, iv after 60 mins; type: ADME, organism-based, Neoplasm; conditions: in vivo, 1 h
Outline: (§1)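 Male nude Hsd-Athymic Nude-nu mice (10–12 weeks) with subcutaneous 293/KDR tumors (1.5–2 × 10⁶ cells, 7–21 days) or U87MG.wt EGFR tumors (1.5–4 × 10⁶ cells with 20% Matrigel, 4–20 days). The [¹¹C] tracer was given via the lateral tail vein in 10% ethanol/saline (1.1 ± 0.3 Ci/µmol; 225 ± 11 µL). At 30 or 60 min, blood was drawn from the orbital sinus and organs were excised, weighed and gamma-counted; results are %ID/g, n = 10–12.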

Zone of skin [2] = assay: Biodistribution in skin of nude mouse bearing human U87MG tumor at 197 +/- 16 uCi, iv after 30 mins; type: ADME, organism-based; conditions: in vivo, 0.5 h; outline: as §1
Liver [3] = assay: Biodistribution in liver of nude mouse bearing human 293/KDR tumor at 197 +/- 16 uCi, iv after 60 mins; type: ADME, organism-based; conditions: in vivo, 1 h; outline: as §1
Bone [4] = assay: Biodistribution in bone of nude mouse bearing human U87MG tumor at 197 +/- 16 uCi, iv after 30 mins; type: ADME, organism-based, Bone element; conditions: in vivo, 0.5 h; outline: as §1
Kidney [5] = assay: Biodistribution in kidney of nude mouse bearing human 293/KDR tumor at 197 +/- 16 uCi, iv after 60 mins; type: ADME, organism-based; conditions: in vivo, 1 h; outline: as §1
Zone of skin [6] = assay: Biodistribution in skin of nude mouse bearing human U87MG tumor at 197 +/- 16 uCi, iv after 60 mins; type: ADME, organism-based; conditions: in vivo, 1 h; outline: as §1
[7] = Metabolic stability in mouse liver microsome assessed as intact compound at 2 to 3 mCi after 30 mins by RP-HPLC; type: ADME; conditions: liver microsomes, read-out: Stability
Outline: (§2)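 Tracer (2–3 mCi in 100 µL ethanol) was preincubated with 0.5 mg/mL mouse hepatic microsomes in PBS pH 7.4 at 37 °C for 5 min. Reactions were started with 0.25 mM NADPH and sampled at 0–60 min. Aliquots were loaded on a celite plug and eluted with ethanol, and intact tracer was measured by RP-HPLC.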

Kidney [8] = assay: Biodistribution in kidney of nude mouse bearing human U87MG tumor at 197 +/- 16 uCi, iv after 30 mins; type: ADME, organism-based; conditions: in vivo, 0.5 h; outline: as §1
Muscle tissue [9] = assay: Biodistribution in muscle of nude mouse bearing human 293/KDR tumor at 197 +/- 16 uCi, iv after 30 mins; type: ADME, organism-based; conditions: in vivo, 0.5 h; outline: as §1
Blood [10] = assay: Metabolic stability in human blood assessed as residual radioactivity at 300 uCi after 60 mins by RP-HPLC; type: ADME, tissue-based; conditions: 1 h
Outline: (§3)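 Fresh human EDTA blood, 1 mL aliquots, was preincubated at 37 °C for 15 min. About 300 µCi of the [¹¹C] tracer was added and samples were held for 0, 30 or 60 min. Samples were centrifuged, and the plasma was extracted with cold THF/ACN (30:70) and centrifuged again. The extract was analysed by RP-HPLC and by RP-TLC (40:60 H₂O:ACN) with phosphor imaging; n = 3.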

Kidney [11] = assay: Biodistribution in kidney of nude mouse bearing human 293/KDR tumor at 197 +/- 16 uCi, iv after 30 mins; type: ADME, organism-based; conditions: in vivo, 0.5 h; outline: as §1
[12] = Metabolic stability in mouse liver microsome assessed as intact compound at 2 to 3 mCi after 45 mins by RP-HPLC; type: ADME; conditions: liver microsomes, read-out: Stability; outline: as §2
Blood [13] = assay: Biodistribution in blood of nude mouse bearing human 293/KDR tumor at 197 +/- 16 uCi, iv after 60 mins; type: ADME, organism-based; conditions: in vivo, 1 h; outline: as §1
[14] = Biodistribution in tumor of nude mouse bearing human 293/KDR tumor at 197 +/- 16 uCi, iv after 60 mins; type: ADME, organism-based, Neoplasm; conditions: in vivo, 1 h; outline: as §1
Liver [15] = assay: Biodistribution in liver of nude mouse bearing human U87MG tumor at 197 +/- 16 uCi, iv after 30 mins; type: ADME, organism-based; conditions: in vivo, 0.5 h; outline: as §1
Muscle tissue [16] = assay: Biodistribution in muscle of nude mouse bearing human U87MG tumor at 197 +/- 16 uCi, iv after 60 mins; type: ADME, organism-based; conditions: in vivo, 1 h; outline: as §1
Bone [17] = assay: Biodistribution in bone of nude mouse bearing human 293/KDR tumor at 197 +/- 16 uCi, iv after 30 mins; type: ADME, organism-based, Bone element; conditions: in vivo, 0.5 h; outline: as §1
[18] = Biodistribution in tumor of nude mouse bearing human 293/KDR tumor at 197 +/- 16 uCi, iv after 30 mins; type: ADME, organism-based, Neoplasm; conditions: in vivo, 0.5 h; outline: as §1
Liver [19] = assay: Biodistribution in liver of nude mouse bearing human U87MG tumor at 197 +/- 16 uCi, iv after 60 mins; type: ADME, organism-based; conditions: in vivo, 1 h; outline: as §1
Bone [20] = assay: Biodistribution in bone of nude mouse bearing human U87MG tumor at 197 +/- 16 uCi, iv after 60 mins; type: ADME, organism-based, Bone element; conditions: in vivo, 1 h; outline: as §1
Blood [21] = assay: Biodistribution in blood of nude mouse bearing human 293/KDR tumor at 197 +/- 16 uCi, iv after 30 mins; type: ADME, organism-based; conditions: in vivo, 0.5 h; outline: as §1
Blood [22] = assay: Biodistribution in blood of nude mouse bearing human U87MG tumor at 197 +/- 16 uCi, iv after 30 mins; type: ADME, organism-based; conditions: in vivo, 0.5 h; outline: as §1
Blood [23] = assay: Biodistribution in blood of nude mouse bearing human U87MG tumor at 197 +/- 16 uCi, iv after 60 mins; type: ADME, organism-based; conditions: in vivo, 1 h; outline: as §1
Muscle tissue [24] = assay: Biodistribution in muscle of nude mouse bearing human U87MG tumor at 197 +/- 16 uCi, iv after 30 mins; type: ADME, organism-based; conditions: in vivo, 0.5 h; outline: as §1
Liver [25] = assay: Biodistribution in liver of nude mouse bearing human 293/KDR tumor at 197 +/- 16 uCi, iv after 30 mins; type: ADME, organism-based; conditions: in vivo, 0.5 h; outline: as §1
Bone [26] = assay: Biodistribution in bone of nude mouse bearing human 293/KDR tumor at 197 +/- 16 uCi, iv after 60 mins; type: ADME, organism-based, Bone element; conditions: in vivo, 1 h; outline: as §1
Kidney [27] = assay: Biodistribution in kidney of nude mouse bearing human U87MG tumor at 197 +/- 16 uCi, iv after 60 mins; type: ADME, organism-based; conditions: in vivo, 1 h; outline: as §1
Zone of skin [28] = assay: Biodistribution in skin of nude mouse bearing human 293/KDR tumor at 197 +/- 16 uCi, iv after 60 mins; type: ADME, organism-based; conditions: in vivo, 1 h; outline: as §1
Blood [29] = assay: Metabolic stability in human blood assessed as residual radioactivity at 300 uCi after 30 mins by RP-HPLC; type: ADME, tissue-based; conditions: 0.5 h; outline: as §3
[30] = Biodistribution in tumor of nude mouse bearing human U87MG tumor at 197 +/- 16 uCi, iv after 30 mins; type: ADME, organism-based, Neoplasm; conditions: in vivo, 0.5 h; outline: as §1
Muscle tissue [31] = assay: Biodistribution in muscle of nude mouse bearing human 293/KDR tumor at 197 +/- 16 uCi, iv after 60 mins; type: ADME, organism-based; conditions: in vivo, 1 h; outline: as §1
[32] = Octanol-phosphate buffered saline partition coefficient, log D at pH 7.4; type: physicochemical
Outline: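 About 200 µCi of the [¹¹C] tracer was taken up in 5 mL n-octanol and mixed with 1 mL phosphate buffer (pH 7.4, 100 mM), a 5:1 octanol:buffer ratio. The mixture was vortexed for 2 min, the phases were separated, and each phase was measured for radioactivity.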

Zone of skin [33] = assay: Biodistribution in skin of nude mouse bearing human 293/KDR tumor at 197 +/- 16 uCi, iv after 30 mins; type: ADME, organism-based; conditions: in vivo, 0.5 h; outline: as §1
[34] = Metabolic stability in mouse liver microsome assessed as intact compound at 2 to 3 mCi after 15 mins by RP-HPLC; type: ADME; conditions: liver microsomes, read-out: Stability; outline: as §2
[35] = target: Insulin-like growth factor 1 receptor (Homo sapiens, UniProt P08069); assay: Inhibition of IGF1R after 80 mins by radiometric protein kinase assay
Outline: (§4)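 Radiometric [γ-33P]-ATP kinase assay with poly(Glu,Tyr) 4:1 substrate. Reaction run 80 min at 30 °C, stopped with 2% H3PO4 and washed with 0.9% NaCl. 33Pi incorporation counted by microplate scintillation. IC50 from 12 concentrations tested in triplicate, with Z'-factor used as plate control.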

[36] = target: Platelet-derived growth factor receptor alpha (Homo sapiens, UniProt P16234); assay: Inhibition of PDGFRalpha after 80 mins by radiometric protein kinase assay
Outline: (§5)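 Radiometric [γ-33P]-ATP kinase assay with poly(Ala,Glu,Lys,Tyr) 6:2:5:1 substrate. Incubated 30 °C for 80 min, then stopped with 2% H3PO4 and washed with 0.9% NaCl. 33Pi incorporation read by scintillation counting. IC50 from 12 concentrations in triplicate; plate quality checked by Z'-factor.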

[37] = target: Vascular endothelial growth factor receptor 1 (Homo sapiens, UniProt P17948); assay: Inhibition of VEGFR1 after 80 mins by radiometric protein kinase assay; outline: as §4
[38] = target: Vascular endothelial growth factor receptor 3 (Homo sapiens, UniProt P35916); assay: Inhibition of VEGFR3 after 80 mins by radiometric protein kinase assay; outline: as §4
Vascular endothelial growth factor receptor 3, sequence (P35916 whole entry): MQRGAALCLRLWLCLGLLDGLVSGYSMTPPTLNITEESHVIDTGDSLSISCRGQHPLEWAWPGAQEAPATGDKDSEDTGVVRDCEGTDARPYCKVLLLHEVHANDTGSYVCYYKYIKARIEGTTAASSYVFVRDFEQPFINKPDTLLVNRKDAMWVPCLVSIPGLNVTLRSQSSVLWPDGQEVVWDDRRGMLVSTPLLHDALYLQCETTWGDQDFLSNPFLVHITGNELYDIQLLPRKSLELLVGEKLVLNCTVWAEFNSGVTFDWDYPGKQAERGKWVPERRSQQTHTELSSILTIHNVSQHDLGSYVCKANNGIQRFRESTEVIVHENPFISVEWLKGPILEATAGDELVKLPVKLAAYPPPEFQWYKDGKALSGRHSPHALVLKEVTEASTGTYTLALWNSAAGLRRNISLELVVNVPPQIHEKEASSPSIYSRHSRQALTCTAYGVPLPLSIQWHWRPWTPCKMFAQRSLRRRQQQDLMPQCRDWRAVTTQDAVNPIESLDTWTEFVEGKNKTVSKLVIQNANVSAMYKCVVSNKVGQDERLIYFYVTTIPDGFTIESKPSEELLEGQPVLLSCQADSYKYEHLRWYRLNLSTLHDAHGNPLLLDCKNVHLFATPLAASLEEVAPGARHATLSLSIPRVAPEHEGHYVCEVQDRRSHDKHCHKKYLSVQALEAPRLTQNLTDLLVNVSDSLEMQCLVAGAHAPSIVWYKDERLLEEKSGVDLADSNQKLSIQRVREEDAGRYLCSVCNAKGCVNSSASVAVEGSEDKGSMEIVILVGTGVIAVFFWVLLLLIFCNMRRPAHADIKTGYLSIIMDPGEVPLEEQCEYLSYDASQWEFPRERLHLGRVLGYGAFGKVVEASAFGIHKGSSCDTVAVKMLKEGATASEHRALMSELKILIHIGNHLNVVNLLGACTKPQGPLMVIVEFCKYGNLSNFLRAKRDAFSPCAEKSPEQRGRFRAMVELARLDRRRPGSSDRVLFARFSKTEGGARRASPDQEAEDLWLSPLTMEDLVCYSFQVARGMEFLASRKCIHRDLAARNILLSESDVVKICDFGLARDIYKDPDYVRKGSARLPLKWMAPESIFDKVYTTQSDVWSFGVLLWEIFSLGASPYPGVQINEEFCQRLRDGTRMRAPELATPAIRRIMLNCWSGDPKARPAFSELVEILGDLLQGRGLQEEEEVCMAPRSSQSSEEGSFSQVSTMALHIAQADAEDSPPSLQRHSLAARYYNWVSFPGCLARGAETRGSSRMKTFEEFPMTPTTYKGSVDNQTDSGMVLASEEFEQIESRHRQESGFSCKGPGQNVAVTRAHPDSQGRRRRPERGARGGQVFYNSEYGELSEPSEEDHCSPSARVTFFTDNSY

Angiopoietin-1 receptor = Angiopoietin-1 receptor (Homo sapiens, UniProt Q02763); assay: Inhibition of TIE2 after 80 mins by radiometric protein kinase assay; outline: as §5
Angiopoietin-1 receptor, sequence (Q02763 whole entry): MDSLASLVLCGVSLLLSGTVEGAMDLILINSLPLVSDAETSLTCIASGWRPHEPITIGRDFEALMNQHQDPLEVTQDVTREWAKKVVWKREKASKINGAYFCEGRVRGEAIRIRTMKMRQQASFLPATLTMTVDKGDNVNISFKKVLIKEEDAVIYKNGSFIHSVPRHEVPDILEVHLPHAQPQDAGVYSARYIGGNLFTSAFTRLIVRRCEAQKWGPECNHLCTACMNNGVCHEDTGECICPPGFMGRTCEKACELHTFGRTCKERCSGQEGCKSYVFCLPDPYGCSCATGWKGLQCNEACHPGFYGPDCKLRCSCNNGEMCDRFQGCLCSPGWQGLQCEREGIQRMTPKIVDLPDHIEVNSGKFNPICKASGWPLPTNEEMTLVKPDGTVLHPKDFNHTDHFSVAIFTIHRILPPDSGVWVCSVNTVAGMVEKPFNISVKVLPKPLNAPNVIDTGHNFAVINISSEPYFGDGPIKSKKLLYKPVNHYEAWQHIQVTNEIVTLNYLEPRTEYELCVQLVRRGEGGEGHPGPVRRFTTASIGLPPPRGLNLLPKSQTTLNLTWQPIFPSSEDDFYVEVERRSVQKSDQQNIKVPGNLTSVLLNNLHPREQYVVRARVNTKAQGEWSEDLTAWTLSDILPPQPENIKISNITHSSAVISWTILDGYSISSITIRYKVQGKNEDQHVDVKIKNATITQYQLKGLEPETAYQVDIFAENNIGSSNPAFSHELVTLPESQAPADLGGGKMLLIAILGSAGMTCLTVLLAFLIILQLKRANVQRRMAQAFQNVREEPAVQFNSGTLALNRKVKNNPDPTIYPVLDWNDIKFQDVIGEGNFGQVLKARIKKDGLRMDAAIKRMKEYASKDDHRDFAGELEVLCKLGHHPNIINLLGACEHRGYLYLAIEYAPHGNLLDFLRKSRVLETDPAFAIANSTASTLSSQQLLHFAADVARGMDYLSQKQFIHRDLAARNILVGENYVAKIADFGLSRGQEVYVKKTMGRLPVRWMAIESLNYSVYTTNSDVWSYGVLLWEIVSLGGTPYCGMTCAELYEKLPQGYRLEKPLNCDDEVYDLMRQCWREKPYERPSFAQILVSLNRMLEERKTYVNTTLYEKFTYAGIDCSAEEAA

[39] = target: Epidermal growth factor receptor (Homo sapiens, UniProt P00533); assay: Inhibition of EGFR after 80 mins by radiometric protein kinase assay
[40] = target: Platelet-derived growth factor receptor beta (Homo sapiens, UniProt P09619); assay: Inhibition of PDGFRbeta after 80 mins by radiometric protein kinase assay
Platelet-derived growth factor receptor beta, sequence (P09619 whole entry): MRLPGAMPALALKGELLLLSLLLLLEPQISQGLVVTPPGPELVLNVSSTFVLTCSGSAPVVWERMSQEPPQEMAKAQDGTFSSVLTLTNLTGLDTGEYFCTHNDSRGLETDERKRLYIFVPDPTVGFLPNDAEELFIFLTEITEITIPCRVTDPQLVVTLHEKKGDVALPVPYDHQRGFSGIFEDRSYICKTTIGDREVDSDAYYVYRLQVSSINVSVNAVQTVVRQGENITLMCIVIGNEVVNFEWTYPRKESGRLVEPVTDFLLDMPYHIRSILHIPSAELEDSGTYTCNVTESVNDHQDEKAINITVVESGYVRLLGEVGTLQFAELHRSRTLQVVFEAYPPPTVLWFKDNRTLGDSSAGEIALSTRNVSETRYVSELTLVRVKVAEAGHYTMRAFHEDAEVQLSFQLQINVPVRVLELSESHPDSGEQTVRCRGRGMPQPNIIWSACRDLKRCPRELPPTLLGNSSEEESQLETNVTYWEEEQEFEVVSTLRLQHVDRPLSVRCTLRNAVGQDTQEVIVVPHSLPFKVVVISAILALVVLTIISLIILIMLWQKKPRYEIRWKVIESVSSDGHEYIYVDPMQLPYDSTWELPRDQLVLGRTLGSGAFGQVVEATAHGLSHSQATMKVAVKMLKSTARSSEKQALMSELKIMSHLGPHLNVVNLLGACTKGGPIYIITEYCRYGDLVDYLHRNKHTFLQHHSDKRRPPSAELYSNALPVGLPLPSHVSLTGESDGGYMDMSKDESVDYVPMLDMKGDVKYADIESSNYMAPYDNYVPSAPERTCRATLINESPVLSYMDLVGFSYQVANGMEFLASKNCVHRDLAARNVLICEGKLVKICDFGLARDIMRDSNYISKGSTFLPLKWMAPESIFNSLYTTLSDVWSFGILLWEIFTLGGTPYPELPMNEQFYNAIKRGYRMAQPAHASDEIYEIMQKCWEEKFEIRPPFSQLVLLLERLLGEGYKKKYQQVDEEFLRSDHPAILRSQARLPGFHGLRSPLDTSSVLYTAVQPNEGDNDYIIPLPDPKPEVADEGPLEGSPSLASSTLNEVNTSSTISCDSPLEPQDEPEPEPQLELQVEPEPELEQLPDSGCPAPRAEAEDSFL

[41] = target: Vascular endothelial growth factor receptor 2 (Homo sapiens, UniProt P35968); assay: Inhibition of VEGFR2 after 80 mins by radiometric protein kinase assay; outline: as §4
[42] = target: Mast/stem cell growth factor receptor Kit (Homo sapiens, UniProt P10721); assay: Inhibition of KIT after 80 mins by radiometric protein kinase assay
Outline: (§6)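 The substrate was Poly(Glu,Tyr)4:1. 12 concentrations were run in triplicate with 1% final DMSO, at 30 °C for 80 min. Reactions were stopped with 2% H₃PO₄, washed with 0.9% NaCl, and ³³P incorporation was read by scintillation counting.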

[43] = target: Receptor tyrosine-protein kinase erbB-2 (Homo sapiens, UniProt P04626); assay: Inhibition of ERBB2 after 80 mins by radiometric protein kinase assay; outline: as §6
Receptor tyrosine-protein kinase erbB-2, sequence (P04626 whole entry): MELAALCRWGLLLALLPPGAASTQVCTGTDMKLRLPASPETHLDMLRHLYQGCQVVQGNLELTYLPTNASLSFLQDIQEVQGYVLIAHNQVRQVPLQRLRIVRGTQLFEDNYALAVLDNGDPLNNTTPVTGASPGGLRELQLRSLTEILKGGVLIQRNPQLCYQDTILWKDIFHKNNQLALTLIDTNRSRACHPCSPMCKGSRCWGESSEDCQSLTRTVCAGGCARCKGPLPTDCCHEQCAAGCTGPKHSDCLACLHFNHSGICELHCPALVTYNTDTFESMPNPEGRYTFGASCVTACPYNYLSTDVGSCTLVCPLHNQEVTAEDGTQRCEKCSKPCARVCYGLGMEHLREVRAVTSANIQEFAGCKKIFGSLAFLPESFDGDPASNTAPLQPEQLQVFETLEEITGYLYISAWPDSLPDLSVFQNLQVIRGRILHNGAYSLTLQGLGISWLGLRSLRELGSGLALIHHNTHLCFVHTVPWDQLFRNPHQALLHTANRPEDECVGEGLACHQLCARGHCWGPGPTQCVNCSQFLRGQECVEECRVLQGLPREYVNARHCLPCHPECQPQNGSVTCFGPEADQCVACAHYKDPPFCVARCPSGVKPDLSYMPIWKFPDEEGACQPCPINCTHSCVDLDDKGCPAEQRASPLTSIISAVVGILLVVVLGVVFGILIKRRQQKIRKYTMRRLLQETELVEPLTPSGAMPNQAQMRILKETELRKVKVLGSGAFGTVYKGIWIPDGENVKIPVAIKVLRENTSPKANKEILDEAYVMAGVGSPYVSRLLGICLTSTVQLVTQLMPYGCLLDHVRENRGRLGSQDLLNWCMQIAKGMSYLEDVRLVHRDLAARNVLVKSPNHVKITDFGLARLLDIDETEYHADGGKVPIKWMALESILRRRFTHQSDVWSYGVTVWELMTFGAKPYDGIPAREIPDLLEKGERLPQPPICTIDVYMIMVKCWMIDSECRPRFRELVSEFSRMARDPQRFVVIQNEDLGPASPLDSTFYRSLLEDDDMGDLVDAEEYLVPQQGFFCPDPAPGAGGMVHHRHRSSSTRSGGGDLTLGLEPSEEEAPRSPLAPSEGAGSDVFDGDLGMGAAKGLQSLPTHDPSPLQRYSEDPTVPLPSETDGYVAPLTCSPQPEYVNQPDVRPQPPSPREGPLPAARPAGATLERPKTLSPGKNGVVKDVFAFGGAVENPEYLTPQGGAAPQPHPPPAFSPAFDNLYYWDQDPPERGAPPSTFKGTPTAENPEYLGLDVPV

COc1cc(C2=C(c3c[nH]c4ccccc34)C(=O)NC2=O)cc(OC)c1O[11CH3]
Stability [1]: 0.17 % ID/g
Stability (Zone of skin [2]): 0.41 % ID/g
Stability (Liver [3]): 2.95 % ID/g
Stability (Bone [4]): 0.19 % ID/g
Stability (Kidney [5]): 0.8 % ID/g
Stability (Zone of skin [6]): 0.21 % ID/g
remaining at 0.5 h [7]: 25%
Stability (Kidney [8]): 2.24 % ID/g
Stability (Muscle tissue [9]): 0.2 % ID/g
Stability (Blood [10]): 62 % ID/g
Stability (Kidney [11]): 2.29 % ID/g
remaining at 0.75 h [12]: 16%
Stability (Blood [13]): 0.19 % ID/g
Stability [14]: 0.14 % ID/g
Stability (Liver [15]): 2.64 % ID/g
Stability (Muscle tissue [16]): 0.09 % ID/g
Stability (Bone [17]): 0.15 % ID/g
Stability [18]: 0.3 % ID/g
Stability (Liver [19]): 1.68 % ID/g
Stability (Bone [20]): 0.11 % ID/g
Stability (Blood [21]): 0.36 % ID/g
Stability (Blood [22]): 0.38 % ID/g
Stability (Blood [23]): 0.29 % ID/g
Stability (Muscle tissue [24]): 0.17 % ID/g
Stability (Liver [25]): 2.89 % ID/g
Stability (Bone [26]): 0.09 % ID/g
Stability (Kidney [27]): 0.79 % ID/g
Stability (Zone of skin [28]): 0.14 % ID/g
Stability (Blood [29]): 61 % ID/g
Stability [30]: 0.33 % ID/g
Stability (Muscle tissue [31]): 0.08 % ID/g
logD [32]: 1.99
Stability (Zone of skin [33]): 0.38 % ID/g
remaining at 0.25 h [34]: 40%

COc1cc(C2=C(c3c[nH]c4ccc(Br)cc34)C(=O)NC2=O)cc(OC)c1OC
IC50 [35]: 4240 nM
IC50 [36]: 1160 nM
IC50 [37]: 72.4 nM
IC50 [38]: 21 nM
IC50 (Angiopoietin-1 receptor): 2370 nM
IC50 [39]: 5800 nM
IC50 [40]: 900 nM
IC50 [41]: 22.5 nM
IC50 [42]: 3220 nM
IC50 [43]: 13300 nM
